{"data": "Published values from different studies", "OPRM1": "Mu-type opioid receptor (OPRM1, Homo sapiens, UniProt P35372)", "GRK4": "G protein-coupled receptor kinase 4 (GRK4, Homo sapiens, UniProt P32298)"}
{"target": "SRSF protein kinase 1 (SRPK1, Homo sapiens, UniProt Q96SB4)", "assay": "enzyme activity, inhibitor", "conditions": "0.1 µM", "endpoint": "inhibition", "result": "1.88%", "SMILES": "Cc1cc(O)c(-c2ccc([C@@H](C)CN(C)C)cc2)c2c1[nH]c(=O)c1sccc12"}
{"target": "Protein kinase C alpha type (PRKCA, Homo sapiens, UniProt P17252)", "assay": "binding", "conditions": "1 µM", "endpoint": "remaining binding", "result": "100%", "SMILES": "COc1ccc2oc(-c3ccc4nc(N)oc4c3)c/c(=N\\c3ccccc3NC(=O)CCN)c2c1"}
{"target": "OPRM1", "assay": "cell-free assay", "conditions": "10 µM", "endpoint": "inhibition", "result": "5%", "SMILES": "Cc1cc(F)cc2c(CCC(=O)N[C@@H]3C(=O)NC[C@H]3O)c(-c3ccc(F)cc3)[nH]c12"}
{"target": "OPRM1", "assay": "ligand displacement, radioligand", "conditions": "10 µM", "endpoint": "inhibition", "result": "0.11%", "SMILES": "CCN1/C(=C/C(C)=O)Sc2ccc(F)cc21"}
{"target": "GRK4", "assay": "binding, competition with immobilised ligand", "conditions": "1 µM", "endpoint": "remaining binding", "result": "89%", "SMILES": "Cc1cc(S(=O)(=O)N[C@H]2CC[C@H](CN3CCN(c4ccc(C5CCC(=O)NC5=O)cc4F)CC3)CC2)ccc1Nc1ncc(C(F)(F)F)c(N2CCC[C@](C)(O)C2)n1 (stereo partly shown)"}
{"target": "eIF-2-alpha kinase GCN2 (EIF2AK4, Homo sapiens, UniProt Q9P2K8, S808G)", "assay": "binding", "conditions": "0.1 µM", "endpoint": "remaining binding", "result": "9.6%", "SMILES": "C1=C/COCc2cc(ccc2OCCN2CCCC2)Nc2nccc(n2)-c2cccc(c2)COC/1"}
{"target": "cGMP-dependent protein kinase 1 (PRKG1, Homo sapiens, UniProt Q13976)", "assay": "enzyme activity, inhibitor", "conditions": "0.2 µM", "endpoint": "inhibition", "result": "3.89%", "SMILES": "C#Cc1cc(-c2cc(Nc3nc(N[C@@H](C)c4ccc(F)cn4)ncc3Cl)n[nH]2)ccc1C=O"}
{"target": "GRK4", "assay": "binding, competition with immobilised ligand", "conditions": "1 µM", "endpoint": "remaining binding", "result": "93%", "SMILES": "C[C@]1(O)CCCN(c2nc(Nc3ccc(S(=O)(=O)N[C@H]4CC[C@H](CN5CCN(c6ccc(C7CCC(=O)NC7=O)cc6F)CC5)CC4)cc3Cl)ncc2C(F)(F)F)C1 (stereo partly shown)"}
{"target": "Ephrin type-A receptor 6 (EPHA6, Homo sapiens, UniProt Q9UF33)", "assay": "binding, competition with immobilised ligand", "conditions": "0.5 µM", "endpoint": "remaining binding", "result": "100%", "SMILES": "CCCCC(=O)Nc1ccc(-c2ccc3ncn(CCC)c(=O)c3c2)cn1"}
{"target": "OPRM1", "assay": "ligand displacement, radioligand", "conditions": "10 µM", "endpoint": "inhibition", "result": "< 50%", "SMILES": "NC/C(=C\\F)COc1cccc(Cn2c(=S)[nH]c(=O)c3[nH]cnc32)c1"}
